Bioassay records deposited in PubChem BioAssay by several laboratories.
SENP6 inh – inhibitors of human SENP6 protease. inhibition, % at 10 µM. AID 2599. Q9GZR1. 330,000 tested, 1.8% active. Recombinant SENP6 catalytic domain, aminoluciferin luminescence;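 active means inhibition above about 50% at the single tested dose, limit read from the data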;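 further: plate controls were DMSO wells with enzyme for no effect and DMSO wells lacking enzyme for full effect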
SENP8 block-1 – blocks human SENP8 cleavage of Nedd8 substrate; recombinant SENP8, Nedd8 substrate fluorescence; Q96LD8; inhibition, % at 20 µM; 360,000 tested, 0.64% active; in the data active means inhibition mostly above about 40%, no sharp cut-off; inactive means mostly below about 27%
Target sequence (Q96LD8 whole entry, looked up): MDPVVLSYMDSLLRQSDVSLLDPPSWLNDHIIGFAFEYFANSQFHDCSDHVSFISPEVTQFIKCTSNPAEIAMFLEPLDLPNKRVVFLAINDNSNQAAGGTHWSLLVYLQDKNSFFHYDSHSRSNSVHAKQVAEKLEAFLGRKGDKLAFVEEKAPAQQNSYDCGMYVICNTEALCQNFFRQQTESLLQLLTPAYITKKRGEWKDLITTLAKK
SENP8 block-2 – SENP8 protease inhibition. 330,000 tested, 1.2% active. inhibition, % at 10 µM. Q96LD8. purified SENP8, Z-RLRGG-aminoluciferin cleavage, luminescence; in the data active means inhibition above about 50%
HSP90 refold inh – HSP90 refolding inhibition in rabbit reticulocyte lysate; luciferase refolding luminescence, 3 h; inhibition, % at 5.6 µM; 290,000 tested, 0.91% active; AID 1789;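 active means inhibition above the screen-wide mean plus 3 SD, computed separately per campaign, cut at about 16% in these data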;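 further: 0% = DMSO wells and 100% = 60 µM geldanamycin wells; inhibitors lower the luminescence because luciferase stays unfolded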
SENP7 block – inhibitors of human SENP7 protease | inhibition, % at 5 µM | AID 434973 | recombinant SENP7, Z-RLRGG-aminoluciferin luminescence, 40 min | 330,000 tested, 1.5% active;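 active means inhibition above about 50% at the single test dose, limit read from the data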;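 further: plate controls were DMSO with enzyme for no effect and no enzyme buffer wells for full effect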
Target sequence (Q9BQF6 706-1050 limits assumed): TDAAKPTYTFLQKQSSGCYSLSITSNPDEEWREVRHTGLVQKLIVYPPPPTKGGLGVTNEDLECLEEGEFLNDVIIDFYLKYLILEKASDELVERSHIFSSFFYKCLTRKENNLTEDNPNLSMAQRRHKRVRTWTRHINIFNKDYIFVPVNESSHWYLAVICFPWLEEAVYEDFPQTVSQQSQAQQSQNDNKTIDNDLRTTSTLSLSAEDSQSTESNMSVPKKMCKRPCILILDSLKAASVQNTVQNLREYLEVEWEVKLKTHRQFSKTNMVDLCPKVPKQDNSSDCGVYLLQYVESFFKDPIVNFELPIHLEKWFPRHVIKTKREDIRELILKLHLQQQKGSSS
SENP1 inh – blocks the human SENP1 SUMO protease catalytic domain | AID 624204 | inhibition, % at 10 µM | Q9P0U3 | 360,000 tested, 0.21% active | recombinant SENP1 catalytic domain, CyPet-SUMO1-YPet FRET cleavage;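 active means inhibition at least 30% at 10 µM, raw YFP signal under a set limit, fluorescence ratio 0.5 to 1.5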;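 further: 0% = enzyme with DMSO and 100% = no enzyme wells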
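material = recombinant human SENP1 catalytic domain, His6-tagged | quantity = 20 pM enzyme | reagent = 25 nM SUMO1 FRET substrate | compound dosing = 10 µM single point, 0.5% DMSO | timing = 50 min enzyme reaction, room temperature, light-protected | detection = FRET, CFP and YFP emission | control set = no-enzyme low, enzyme-DMSO high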
SENP8 conf – confirmation of human SENP8 protease inhibitors. shares compounds with SENP7 block. Recombinant SENP8, Z-RLRGG-aminoluciferin luminescence, 60 min. inhibition, % at 12.5 µM. 6,200 tested, 40% active. AID 488912;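 active means mean inhibition across replicates above about 50%, limit read from the data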
SENP6 conf – human SENP6 inhibition, confirmed. shares compounds with SENP7 block. recombinant SENP6, Z-RLRGG-aminoluciferin luminescence. inhibition, % at 12.5 µM. 6,200 tested, 58% active. AID 488915
SENP7 confirm – human SENP7 inhibition, confirmed. inhibition, % at 12.5 µM. shares compounds with SENP7 block. 6,200 tested, 69% active. recombinant SENP7, Z-RLRGG-aminoluciferin luminescence, 40 min
Casp3 SENP sel – inhibits human caspase-3 in SENP selectivity test; shares compounds with SENP7 block; purified caspase-3, Z-DEVD-aminoluciferin luminescence, 60 min; inhibition, % at 12.5 µM; 6,200 tested, 60% active;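 active means mean inhibition above about 50%, limit read from the data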;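 further: plate controls were enzyme with DMSO for no effect and wells without caspase-3 for full effect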
Luc interf – counter-screen for SENP inhibitors: luminescence interference. shares compounds with SENP7 block. inhibition, % at 12.5 µM. 6,200 tested, 39% active. AID 488919. Pre-incubated SENP8/Z-RLRGG-aminoluciferin, luciferase luminescence interference;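 active means mean inhibition above about 50% when retested at one dose, limit read from the data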;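 further: plate controls were DMSO wells with completed reaction for no effect and substrate without enzyme for full effect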
Starred values were filed as active, the others as inactive; nt = no result shown. A selection: hits, their analogues and other compounds. The true share with any hit is near 2.9%.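 How the source made its calls, unless noted: active means mean inhibition above about 50% in the one-dose retest (limit read from the data); inactive means the rest.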

SMILES | SENP6 inh | SENP8 block-1 | SENP8 block-2 | HSP90 refold inh | SENP7 block | SENP1 inh | SENP8 conf | SENP6 conf | SENP7 confirm | Casp3 SENP sel | Luc interf
COc1cc(C(=O)NCc2nnc(SCC(=O)NC3CCCC3)o2)cc(OC)c1OC | -8.1 | 9.7 | -10.0 | -3.0 | -14.2 | 1.6 | nt | nt | nt | nt | nt
C=CCNc1oc(-c2cccc(F)c2)nc1C#N | -39.8 | 5.0 | -17.8 | nt | -10.3 | -0.3 | nt | nt | nt | nt | nt
COc1ccc2cc(C(c3nnnn3C3CCCC3)N3CCc4ccccc4C3)c(=O)[nH]c2c1 (stereo not given) | 13.4 | -275.1 | 65.9* | -1.0 | 74.4* | -102.2 | 5.0 | 9.0 | 2.1 | -3.2 | -4.0
Cc1c(C(=O)O)oc2ccc(S(=O)(=O)N3CCC(C)CC3)cc12 | -2.9 | 13.2 | -2.2 | 2.2 | 2.9 | -0.8 | nt | nt | nt | nt | nt
Cc1nn(C)cc1/C=C/C(=O)c1ccc(O)cc1 | 53.0* | -3.8 | 30.6 | -3.2 | -3.7 | 4.3 | -9.5 | -16.2 | -13.4 | 3.6 | 38.1
N/C(=N/OC(=O)c1ccccc1Cl)c1nonc1N | 96.9* | -1.0 | 95.9* | -3.0 | 98.5* | 1.7 | 99.8* | 100.8* | 103.5* | 99.2* | 97.5*
CC(C)C[C@H](NC(=O)OC(C)(C)C)C(=O)N/N=C/c1ccc2nccnc2c1 | -11.7 | -40.7 | 8.0 | -6.2 | 50.9* | 3.6 | -7.7 | -2.6 | 4.7 | 0.5 | -1.6
Cn1sc(NC(=O)c2ccc(Cl)cc2)nc1=O | -7.2 | 18.0 | 66.7* | -0.9 | 80.7* | 0.8 | 49.0 | 37.0 | 68.7* | 53.3* | 51.8*
COC(=O)c1ccc(-c2nc3cc(Cl)c(N)cc3s2)cc1 | 63.1* | -408.9 | 27.8 | 8.8 | 96.7* | -14.5 | -18.1 | -4.3 | 17.9 | 38.5 | -5.1
CC(C)C(=O)N1CCN(c2ccccc2NC(=O)c2ccco2)CC1 | 103.2* | 9.6 | 1.6 | 4.3 | -9.3 | 1.9 | -6.8 | -6.3 | -7.3 | 1.8 | 3.3
O=C(CSc1nc(=O)n(CCN2CCOCC2)c2c1CCCC2)Nc1ccc(F)cc1F | -5.8 | 5.6 | 8.1 | nt | 3.0 | 1.2 | nt | nt | nt | nt | nt
O=C(CCC1CCCNC1)c1ccccc1 (stereo not given) | -14.6 | nt | -3.8 | -2.7 | -2.7 | nt | nt | nt | nt | nt | nt
COc1ccc(C2N=C(c3ccccc3)NO2)cc1OC (stereo not given) | 8.4 | -8.9 | 18.8 | -3.4 | 9.0 | -3.0 | nt | nt | nt | nt | nt
CCN(CC)S(=O)(=O)c1ccc(C)c(NC(=O)COC(=O)C=C(C)C)c1 | 56.3* | 27.4 | -4.7 | -0.4 | 6.2 | 0.0 | -5.5 | -8.9 | -3.4 | 6.1 | 2.7
O=C(Nc1cccc(Br)c1)c1cccc(OC(=S)N2CCOCC2)c1 | 56.8* | 2.8 | 34.1 | 0.7 | 54.7* | -1.4 | 20.8 | 41.8 | 74.2* | 27.4 | 51.1*
Cc1ccc(NCC(=O)c2ccccc2)cc1Cl | 27.3 | 22.7 | 2.2 | -0.8 | -3.9 | 3.2 | nt | nt | nt | nt | nt
Cc1ccc(S(=O)(=O)N2CCC(C(=O)Nc3cc(C(F)(F)F)ccc3N3CCOCC3)CC2)cc1C | -18.9 | 6.0 | -4.1 | nt | -13.0 | 0.5 | nt | nt | nt | nt | nt
CCc1ccc(S(=O)(=O)N2CCN(C(=O)C3CCN(C(C)=O)CC3)CC2)cc1 | -7.2 | 6.1 | 6.2 | -0.3 | -4.0 | 1.3 | nt | nt | nt | nt | nt
CC(=O)N1CC(=O)N(c2ccccc2)C1=O | 10.3 | 1.9 | 4.6 | -6.9 | 3.0 | -0.2 | nt | nt | nt | nt | nt
CSc1ccccc1-c1nnc(-c2ccccc2)o1 | 84.1* | -212.3 | 74.3* | 6.2 | 82.8* | -1.9 | 66.5* | 80.6* | 95.5* | 77.8* | 61.6*
